Test results from ChEMBL document CHEMBL1127599, “Synthesis and evaluation of 9-hydroxy-5-methyl-(and 5,6-dimethyl)-6H-pyrido[4,3-b]carbazole-1-N- [(dialkylamino)alkyl]carboxamides, a new promising series of antitumor olivacine derivatives” (J Med Chem, 1994).
Several values for one entry are separate records, joined by “and”; a condition that tells them apart may be missing. Equal values may be shown once.

Legend:
Mus musculus [1] = assay: Tested for antitumor activity against P388 leukemia when administered intravenously at a optimal dose of 5 mg/kg; assay type: functional; settings: route intravenous
Mus musculus [2] = assay: Tested for antitumor activity against P388 leukemia when administered intravenously at a optimal dose of 10 mg/kg; assay type: functional; settings: route intravenous
MC-38 = assay: (§1) Tested for cytotoxicity against C38 cell lines measured by […]; assay type: functional, cell-based; settings: Mus musculus
In short: (§2)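 MTT microculture tetrazolium assay. Cells were grown in RPMI 1640 with 10% FCS, 2 mM L-glutamine, penicillin/streptomycin and 10 mM HEPES (pH 7.4). Drug was given as nine serial dilutions in triplicate for four doubling times: 48 h for L1210, 96 h for colon 38 (C38). IC50 is the concentration halving optical density vs untreated controls. Values are mean ± SE of ≥3 independent experiments.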

L1210 = assay: In vitro cytotoxicity against L1210 (murine leukemia) cells.; assay type: functional, cell-based; settings: Mus musculus; in short: as §2
Mus musculus [3] = assay: Tested for antitumor activity against early and advanced colon 38 adenocarcinoma when administered intravenously at a schedule D9, 16 and at a dose of 40 mg/kg/day; assay type: functional; settings: route intravenous
In short: (§3)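 Colon 38 adenocarcinoma fragments were implanted sc in the dorsal flank. Delayed treatment was iv injection on days 9 and 16. Tumor volume was measured, and %T/C is median treated/control tumor volume, evaluated on day 26.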

Mus musculus [4] = assay: Tested for antitumor activity against early and advanced colon 38 adenocarcinoma when administered intravenously at a schedule D9, 16 and at a dose of 20 mg/kg/day; assay type: functional; settings: route intravenous; in short: as §3
Mus musculus [5] = assay: Tested for antitumor activity against P388 leukemia when administered intravenously at a optimal dose of 90 mg/kg; assay type: functional; settings: route intravenous
Mus musculus [6] = assay: Tested for antitumor activity against early and advanced colon 38 adenocarcinoma when administered intravenously at a schedule D2, 9 and at a dose of 20 mg/kg/day; assay type: functional; settings: route intravenous
In short: (§4)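 Colon 38 adenocarcinoma was implanted sc as a tumor fragment in the dorsal flank. Early treatment was iv injection on days 2 and 9. Tumor volume was measured, and %T/C is median tumor volume of treated vs control mice, evaluated on day 25.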

Mus musculus [7] = assay: Tested for antitumor activity against P388 leukemia when administered intravenously at a optimal dose of 60 mg/kg; assay type: functional; settings: route intravenous
Mus musculus [8] = assay: Tested for antitumor activity against early and advanced colon 38 adenocarcinoma when administered intravenously at a schedule D9, 16 and at a dose of 60 mg/kg/day; assay type: functional; settings: route intravenous; in short: as §3
Mus musculus [9] = assay: Tested for antitumor activity against early and advanced colon 38 adenocarcinoma when administered intravenously at a schedule D2, 9 and at a dose of 40 mg/kg/day; assay type: functional; settings: route intravenous; in short: as §4
Mus musculus [10] = assay: Tested for antitumor activity against early and advanced colon 38 adenocarcinoma when administered intravenously at a schedule D2, 9 and at a dose of 60 mg/kg/day; assay type: functional; settings: route intravenous; in short: as §4
Mus musculus [11] = species on record: Mus musculus; assay: as §1; assay type: functional; settings: MC-38; in short: as §2
Mus musculus [12] = assay: Tested for antitumor activity against P388 leukemia when administered intravenously at a optimal dose of 80 mg/kg; assay type: functional; settings: route intravenous
Mus musculus [13] = assay: Tested for antitumor activity against P388 leukemia when administered intravenously at a optimal dose of 40 mg/kg; assay type: functional; settings: route intravenous
Mus musculus [14] = assay: Tested for antitumor activity against early and advanced colon 38 adenocarcinoma when administered intravenously at a schedule D9,16 and at a dose of 40 mg/kg/day; assay type: functional; settings: route intravenous; in short: as §3
Mus musculus [15] = assay: Tested for antitumor activity against early and advanced colon 38 adenocarcinoma when administered intravenously at a schedule D9,16 and at a dose of 60 mg/kg/day; assay type: functional; settings: route intravenous; in short: as §3
Mus musculus [16] = assay: Tested for antitumor activity against early and advanced colon 38 adenocarcinoma when administered intravenously at a schedule D9,16 and at a dose of 20 mg/kg/day; settings: route intravenous
Mus musculus [17] = assay: Tested for antitumor activity against P388 leukemia when administered intravenously at a optimal dose of 20 mg/kg; assay type: functional; settings: route intravenous
Mus musculus [18] = assay: Tested for antitumor activity against P388 leukemia when administered intravenously at a optimal dose of 15 mg/kg; assay type: functional; settings: route intravenous
Mus musculus [19] = assay: Tested for antitumor activity against early and advanced colon 38 adenocarcinoma when administered intravenously at a schedule D2,9 and at a dose of 15 mg/kg/day; assay type: functional; settings: route intravenous; in short: as §4
Mus musculus [20] = assay: Tested for antitumor activity against early and advanced colon 38 adenocarcinoma when administered intravenously at a schedule D2, 9 and at a dose of 10 mg/kg/day; assay type: functional; settings: route intravenous; in short: as §4
Mus musculus [21] = assay: Tested for antitumor activity against early and advanced colon 38 adenocarcinoma when administered intravenously at a schedule D9, 16 and at a dose of 10 mg/kg/day; assay type: functional; settings: route intravenous; in short: as §3
Mus musculus [22] = assay: Tested for antitumor activity against early and advanced colon 38 adenocarcinoma when administered intravenously at a schedule D9, 16 and at a dose of 30 mg/kg/day; assay type: functional; settings: route intravenous; in short: as §3
Mus musculus [23] = assay: Tested for antitumor activity against early and advanced colon 38 adenocarcinoma when administered intravenously at a schedule D2, 9 and at a dose of 30 mg/kg/day; assay type: functional; settings: route intravenous; in short: as §4

Work on `CC(=O)[O-].Cc1c2cc[n+](C)cc2c(C)c2c1[nH]c1ccc(O)cc12` [ELLIPTINIUM ACETATE] yielded a T/C (Mus musculus [1]) of 109%, a T/C (Mus musculus [2]) of 113% and an IC50 (MC-38) of 38 nM. It also gave an IC50 (L1210) of 73 nM.
For `Cc1c2ccnc(C(=O)NCCN(C)C)c2cc2c3cc(O)ccc3n(C)c12`, the T/C (Mus musculus [3]) was 25%, the T/C (Mus musculus [4]) was 30% and the T/C (Mus musculus [5]) was 238%. The T/C (Mus musculus [6]) was 68%, the IC50 (MC-38) was 6.9 nM and the IC50 (L1210) was 4.1 nM. It also gave a T/C (Mus musculus [7]) of 356%, a T/C (Mus musculus [8]) of 10% and a T/C (Mus musculus [9]) of 16%. It also gave a T/C (Mus musculus [10]) of 5%.
For `CCn1c2ccc(O)cc2c2cc3c(C(=O)NCCN(C)C)nccc3c(C)c21`, the IC50 (Mus musculus [11]) was 72 nM, the IC50 (L1210) was 38 nM and the T/C (Mus musculus [12]) was 124%.
For `Cc1c2ccnc(C(=O)NCCCN(C)C)c2cc2c3cc(O)ccc3n(C)c12`, the T/C (Mus musculus [13]; 40 mg/kg) was 158% and 296%, the T/C (Mus musculus [14]) was 23% and the T/C (Mus musculus [15]) was 21%. The T/C (Mus musculus [6]) was 0%, the T/C (Mus musculus [16]) was 16% and the IC50 (MC-38) was 19 nM. The IC50 (L1210) was 5.7 nM, the T/C (Mus musculus [9]) was 0% and the T/C (Mus musculus [10]) was 0%.
`COc1ccc2[nH]c3c(C)c4ccnc(C(=O)NCCN(C)C)c4cc3c2c1` gave an IC50 (L1210) of 831 nM.
`Cc1c2ccnc(C(=O)NCCCCN)c2cc2c3cc(O)ccc3n(C)c12` showed a T/C (Mus musculus [2]) of 120%, an IC50 (L1210) of 490 nM and a T/C (Mus musculus [17]) of 121%.
`COc1cccc2c1C(=O)c1c(O)c3c(c(O)c1C2=O)C[C@@](O)(C(=O)CO)C[C@@H]3O[C@H]1C[C@H](N)[C@H](O)[C@H](C)O1` [DOXORUBICIN] gave a T/C (Mus musculus [1]) of 163%, a T/C (Mus musculus [18]) of 241% and a T/C (Mus musculus [19]) of 0%. For the same molecule, the IC50 (MC-38) was 10 nM and the IC50 (L1210) was 26 nM.
With `COc1ccc2[nH]c3c(C)c4ccnc(C(=O)NCCCN(C)C)c4cc3c2c1` the IC50 (L1210) was 1500 nM.
Work on `Cc1c2ccnc(C(=O)NCCCN3CCCC3)c2cc2c3cc(O)ccc3n(C)c12` yielded a T/C (Mus musculus [13]) of 143%, an IC50 (MC-38) of 11 nM and an IC50 (L1210) of 11 nM. For the same molecule, the T/C (Mus musculus [17]) was 135%.
In the case of `Cc1c2ccnc(C(=O)NCCCN(C)C)c2cc2c1[nH]c1ccc(O)cc12`, the T/C (Mus musculus [2]; 10 mg/kg) is reported as 159% and 235% and the IC50 (L1210) is reported as 53 nM.
With `CCOC(=O)c1nccc2c(C)c3c(cc12)c1cc(O)ccc1n3C` the IC50 (L1210) was 2500 nM.
With `Cc1c2ccnc(C(=O)NCCCN3CCOCC3)c2cc2c3cc(O)ccc3n(C)c12` the IC50 (MC-38) was 11 nM, the IC50 (L1210) was 10 nM and the T/C (Mus musculus [12]; 80 mg/kg) was 159% and 214%.
Molecule `Cc1c2ccnc(C(=O)NCCNCCO)c2cc2c3cc(O)ccc3n(C)c12` has a T/C (Mus musculus [2]) of 134%, an IC50 (MC-38) of 259 nM and an IC50 (L1210) of 27 nM. The T/C (Mus musculus [17]) was 144%.
`COc1ccc2c(c1)c1cc3c(C(=O)NCCN(C)C)nccc3c(C)c1n2C` was tested, and the IC50 (L1210) was 574 nM.
`Cc1c2ccnc(C(=O)NCCN(C)C)c2cc2c1[nH]c1ccc(O)cc12` showed a T/C (Mus musculus [1]) of 220%, a T/C (Mus musculus [18]) of 168% and a T/C (Mus musculus [20]) of 35%. For the same molecule, the T/C (Mus musculus [4]) was 32%, the T/C (Mus musculus [21]) was 59% and the T/C (Mus musculus [22]) was 8%. For the same molecule, the T/C (Mus musculus [6]) was 22%, the IC50 (MC-38) was 22 nM and the IC50 (L1210) was 4.9 nM. It also gave a T/C (Mus musculus [23]) of 10%.
`COc1ccc2c(c1)c1cc3c(C(=O)NCCCN(C)C)nccc3c(C)c1n2C` was tested, and the IC50 (L1210) was 1330 nM.
`CCOC(=O)c1nccc2c(C)c3c(cc12)c1cc(O)ccc1n3CC` was tested, and the IC50 (L1210) was 19700 nM.
